# Laboratory results published in ChEMBL document CHEMBL3352430, “4-Aminopyridyl-based CYP51 inhibitors as anti-Trypanosoma cruzi drug leads with improved pharmacokinetic profile and in vivo potency” (J Med Chem, 2014).
# Tested on: not listed separately
# Assay: Drug uptake in mouse fat at 50 mg/kg, po in 20% HP-beta-CD measured at 8 hrs post dose
# Format: ADME, organism-based, Adipose tissue
# Set-up: dose 50 mg/kg, route oral
# Settings: in vivo; call rule not given here
# Summary of the method: (§1)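 Female Swiss Webster mice, 8 weeks old, given a single 50 mg/kg oral gavage dose in 20% HPβCD or 20% Kolliphor. Tissues taken from three mice at 2 and 8 h post dose. Homogenized by probe sonication in PBS (1:4 w/v), protein precipitated with acetonitrile, and compound measured by LC-MS/MS in μM.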
row,Compound,Drug uptake
1,O=C(N[C@H](Cc1c[nH]c2ccccc12)C(=O)Nc1ccncc1)c1ccc(N2CCN(c3cccc(Cl)c3)CC2)cc1F,Active
2,CC(=O)N1CCN(c2ccc(C(=O)N[C@H](Cc3c[nH]c4ccccc34)C(=O)Nc3ccncc3)c(F)c2)CC1,Active
3,O=C(N[C@H](Cc1c[nH]c2ccccc12)C(=O)Nc1ccncc1)c1ccc(-c2cc(F)ccc2F)cc1F,Active

# Tested on: Liver microsome
# Assay: Half life in rat liver microsomes
# Format: ADME
# Settings: not given
row,Compound,t1/2 [min]
1,O=C(N[C@H](Cc1c[nH]c2ccccc12)C(=O)Nc1ccncc1)c1ccc(N2CCN(c3cccc(Cl)c3)CC2)cc1F,21
2,CC(=O)N1CCN(c2ccc(C(=O)N[C@H](Cc3c[nH]c4ccccc34)C(=O)Nc3ccncc3)c(F)c2)CC1,18

# Tested on: Intestine
# Assay: Drug uptake in mouse intestine at 50 mg/kg, po in 20% HP-beta-CD measured at 8 hrs post dose
# Format: ADME, organism-based
# Set-up: dose 50 mg/kg, route oral
# Settings: in vivo
# Summary of the method: as §1
row,Compound,Drug uptake
1,O=C(N[C@H](Cc1c[nH]c2ccccc12)C(=O)Nc1ccncc1)c1ccc(N2CCN(c3cccc(Cl)c3)CC2)cc1F,Active
2,CC(=O)N1CCN(c2ccc(C(=O)N[C@H](Cc3c[nH]c4ccccc34)C(=O)Nc3ccncc3)c(F)c2)CC1,Active
3,O=C(N[C@H](Cc1c[nH]c2ccccc12)C(=O)Nc1ccncc1)c1ccc(-c2cc(F)ccc2F)cc1F,Active

# Tested on: C2C12
# Assay: Cytotoxicity against mouse C2C12 cells up to 10 uM
# Format: cell-based
# Settings: not given
# Summary of the method: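 Mouse C2C12 myoblasts infected with T. cruzi CA-I/72, then exposed at 24 h postinfection to compound at 10 μM down to 5 pM in 5-fold steps for 72 h at 37 °C. Cells fixed in paraformaldehyde, stained with DAPI and scored by automated imaging. Triplicate wells; uninfected and infected untreated wells as controls.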
row,Compound,Activity
1,O=C(N[C@H](Cc1c[nH]c2ccccc12)C(=O)Nc1ccncc1)c1ccc(N2CCN(c3cccc(Cl)c3)CC2)cc1F,Non-toxic
2,CC(=O)N1CCN(c2ccc(C(=O)N[C@H](Cc3c[nH]c4ccccc34)C(=O)Nc3ccncc3)c(F)c2)CC1,Non-toxic
3,O=C(N[C@H](Cc1c[nH]c2ccccc12)C(=O)Nc1ccncc1)c1ccc(-c2cc(F)ccc2F)cc1F,Non-toxic

# Tested on: Intestine
# Assay: Drug uptake in mouse intestine at 50 mg/kg, po in 20% Kolliphor measured at 8 hrs post dose
# Format: ADME, organism-based
# Set-up: dose 50 mg/kg, route oral
# Settings: in vivo
# Summary of the method: as §1
row,Compound,Drug uptake
1,O=C(N[C@H](Cc1c[nH]c2ccccc12)C(=O)Nc1ccncc1)c1ccc(N2CCN(c3cccc(Cl)c3)CC2)cc1F,Active
2,CC(=O)N1CCN(c2ccc(C(=O)N[C@H](Cc3c[nH]c4ccccc34)C(=O)Nc3ccncc3)c(F)c2)CC1,Active
3,O=C(N[C@H](Cc1c[nH]c2ccccc12)C(=O)Nc1ccncc1)c1ccc(-c2cc(F)ccc2F)cc1F,Active

# Tested on: Liver
# Assay: Drug uptake in mouse liver at 50 mg/kg, po in 20% Kolliphor measured at 8 hrs post dose
# Format: ADME, organism-based
# Set-up: dose 50 mg/kg, route oral
# Settings: in vivo
# Summary of the method: as §1
row,Compound,Drug uptake
1,O=C(N[C@H](Cc1c[nH]c2ccccc12)C(=O)Nc1ccncc1)c1ccc(N2CCN(c3cccc(Cl)c3)CC2)cc1F,Active
2,CC(=O)N1CCN(c2ccc(C(=O)N[C@H](Cc3c[nH]c4ccccc34)C(=O)Nc3ccncc3)c(F)c2)CC1,Active
3,O=C(N[C@H](Cc1c[nH]c2ccccc12)C(=O)Nc1ccncc1)c1ccc(-c2cc(F)ccc2F)cc1F,Active

# Tested on: Liver microsome
# Assay: Half life in human liver microsomes
# Format: ADME
# Settings: not given
row,Compound,t1/2 [min]
1,CC(=O)N1CCN(c2ccc(C(=O)N[C@H](Cc3c[nH]c4ccccc34)C(=O)Nc3ccncc3)c(F)c2)CC1,64

# Tested on: Liver
# Assay: Drug uptake in mouse liver at 50 mg/kg, po in 20% HP-beta-CD measured at 8 hrs post dose
# Format: ADME, organism-based
# Set-up: dose 50 mg/kg, route oral
# Settings: in vivo
# Summary of the method: as §1
row,Compound,Drug uptake
1,O=C(N[C@H](Cc1c[nH]c2ccccc12)C(=O)Nc1ccncc1)c1ccc(N2CCN(c3cccc(Cl)c3)CC2)cc1F,Active
2,CC(=O)N1CCN(c2ccc(C(=O)N[C@H](Cc3c[nH]c4ccccc34)C(=O)Nc3ccncc3)c(F)c2)CC1,Active
3,O=C(N[C@H](Cc1c[nH]c2ccccc12)C(=O)Nc1ccncc1)c1ccc(-c2cc(F)ccc2F)cc1F,Active

# Tested on: Trypanosoma cruzi
# Assay: Antitrypanosomal activity against Trypanosoma cruzi Y luc infected in mouse assessed as inhibition of parasitemia at 40 mg/kg, ip bid in 60% DMSO administered for 4 consecutive days starting on day 3 of infection measured on day 7 post infection relative to vehicle-treated control
# Settings: not given
row,Compound,inhibition in vivo at 40 mg/kg [%]
1,CC(=O)N1CCN(c2ccc(C(=O)N[C@H](Cc3c[nH]c4ccccc34)C(=O)Nc3ccncc3)c(F)c2)CC1,52
2,O=C(N[C@H](Cc1c[nH]c2ccccc12)C(=O)Nc1ccncc1)c1ccc(-c2cc(F)ccc2F)cc1F,35.4

# Tested on: Heart
# Assay: Drug uptake in mouse heart at 50 mg/kg, po in 20% Kolliphor measured at 8 hrs post dose
# Format: ADME, organism-based
# Set-up: dose 50 mg/kg, route oral
# Settings: in vivo
# Summary of the method: as §1
row,Compound,Drug uptake
1,O=C(N[C@H](Cc1c[nH]c2ccccc12)C(=O)Nc1ccncc1)c1ccc(N2CCN(c3cccc(Cl)c3)CC2)cc1F,Active
2,CC(=O)N1CCN(c2ccc(C(=O)N[C@H](Cc3c[nH]c4ccccc34)C(=O)Nc3ccncc3)c(F)c2)CC1,Active
3,O=C(N[C@H](Cc1c[nH]c2ccccc12)C(=O)Nc1ccncc1)c1ccc(-c2cc(F)ccc2F)cc1F,Active

# Tested on: not listed separately
# Assay: Drug uptake in mouse fat at 50 mg/kg, po in 20% Kolliphor measured at 8 hrs post dose
# Format: ADME, organism-based, Adipose tissue
# Set-up: dose 50 mg/kg, route oral
# Settings: in vivo
# Summary of the method: as §1
row,Compound,Drug uptake
1,O=C(N[C@H](Cc1c[nH]c2ccccc12)C(=O)Nc1ccncc1)c1ccc(N2CCN(c3cccc(Cl)c3)CC2)cc1F,Active
2,CC(=O)N1CCN(c2ccc(C(=O)N[C@H](Cc3c[nH]c4ccccc34)C(=O)Nc3ccncc3)c(F)c2)CC1,Active
3,O=C(N[C@H](Cc1c[nH]c2ccccc12)C(=O)Nc1ccncc1)c1ccc(-c2cc(F)ccc2F)cc1F,Active

# Tested on: Trypanosoma cruzi
# Assay: Antitrypanosomal activity against Trypanosoma cruzi Y luc infected in mouse assessed as inhibition of parasitemia at 50 mg/kg, po bid in 20% Kolliphor administered for 4 consecutive days starting on day 3 of infection measured on day 7 post infection relative to vehicle-treated control
# Format: functional
# Settings: not given
# Summary of the method: (§2)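 Female Swiss Webster mice, 8 weeks old, infected ip with 10^5 T. cruzi Y luc trypomastigotes. Only mice with detectable luminescence on day 3 were treated. Compound given by oral gavage bid for four days, as a suspension in 20% HPβCD or a solution in 20% Kolliphor, five mice per group. Vehicle group and benznidazole 50 mg/kg served as controls. On day 7, mice were injected ip with 150 mg/kg d-luciferin and imaged after 5 min under isoflurane. Percent inhibition calculated against untreated mice; two-tailed paired t test.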
row,Compound,inhibition in vivo at 50 mg/kg [%]
1,O=C(N[C@H](Cc1c[nH]c2ccccc12)C(=O)Nc1ccncc1)c1ccc(N2CCN(c3cccc(Cl)c3)CC2)cc1F,97.6

# Tested on: Lung
# Assay: Drug uptake in mouse lung at 50 mg/kg, po in 20% HP-beta-CD measured at 8 hrs post dose
# Format: ADME, organism-based
# Set-up: dose 50 mg/kg, route oral
# Settings: in vivo
# Summary of the method: as §1
row,Compound,Drug uptake
1,O=C(N[C@H](Cc1c[nH]c2ccccc12)C(=O)Nc1ccncc1)c1ccc(N2CCN(c3cccc(Cl)c3)CC2)cc1F,Active
2,CC(=O)N1CCN(c2ccc(C(=O)N[C@H](Cc3c[nH]c4ccccc34)C(=O)Nc3ccncc3)c(F)c2)CC1,Active
3,O=C(N[C@H](Cc1c[nH]c2ccccc12)C(=O)Nc1ccncc1)c1ccc(-c2cc(F)ccc2F)cc1F,Active

# Tested on: Trypanosoma cruzi
# Assay: Antitrypanosomal activity against Trypanosoma cruzi Y luc infected in mouse assessed as inhibition of parasitemia at 25 mg/kg, po bid in 20% Kolliphor administered for 4 consecutive days starting on day 3 of infection measured on day 7 post infection relative to vehicle-treated control
# Format: functional
# Settings: not given
# Summary of the method: as §2
row,Compound,inhibition in vivo at 25 mg/kg [%]
1,O=C(N[C@H](Cc1c[nH]c2ccccc12)C(=O)Nc1ccncc1)c1ccc(N2CCN(c3cccc(Cl)c3)CC2)cc1F,73.6
2,O=C(N[C@H](Cc1c[nH]c2ccccc12)C(=O)Nc1ccncc1)c1ccc(-c2cc(F)ccc2F)cc1F,72.2

# Tested on: Lung
# Assay: Drug uptake in mouse lung at 50 mg/kg, po in 20% Kolliphor measured at 8 hrs post dose
# Format: ADME, organism-based
# Set-up: dose 50 mg/kg, route oral
# Settings: in vivo
# Summary of the method: as §1
row,Compound,Drug uptake
1,O=C(N[C@H](Cc1c[nH]c2ccccc12)C(=O)Nc1ccncc1)c1ccc(N2CCN(c3cccc(Cl)c3)CC2)cc1F,Active
2,CC(=O)N1CCN(c2ccc(C(=O)N[C@H](Cc3c[nH]c4ccccc34)C(=O)Nc3ccncc3)c(F)c2)CC1,Active
3,O=C(N[C@H](Cc1c[nH]c2ccccc12)C(=O)Nc1ccncc1)c1ccc(-c2cc(F)ccc2F)cc1F,Active

# Tested on: Liver
# Assay: Half life in mouse liver microsomes
# Format: ADME
# Settings: not given
row,Compound,t1/2 [min]
1,O=C(N[C@H](Cc1c[nH]c2ccccc12)C(=O)Nc1ccncc1)c1ccc(N2CCN(c3cccc(Cl)c3)CC2)cc1F,33
2,CC(=O)N1CCN(c2ccc(C(=O)N[C@H](Cc3c[nH]c4ccccc34)C(=O)Nc3ccncc3)c(F)c2)CC1,13

# Tested on: not listed separately
# Assay: Drug uptake in mouse skeletal muscle at 50 mg/kg, po in 20% Kolliphor measured at 8 hrs post dose
# Format: ADME, organism-based, Muscle tissue
# Set-up: dose 50 mg/kg, route oral
# Settings: in vivo
# Summary of the method: as §1
row,Compound,Drug uptake
1,O=C(N[C@H](Cc1c[nH]c2ccccc12)C(=O)Nc1ccncc1)c1ccc(N2CCN(c3cccc(Cl)c3)CC2)cc1F,Active
2,CC(=O)N1CCN(c2ccc(C(=O)N[C@H](Cc3c[nH]c4ccccc34)C(=O)Nc3ccncc3)c(F)c2)CC1,Active
3,O=C(N[C@H](Cc1c[nH]c2ccccc12)C(=O)Nc1ccncc1)c1ccc(-c2cc(F)ccc2F)cc1F,Active

# Tested on: Heart
# Assay: Drug uptake in mouse heart at 50 mg/kg, po in 20% HP-beta-CD measured at 8 hrs post dose
# Format: ADME, organism-based
# Set-up: dose 50 mg/kg, route oral
# Settings: in vivo
# Summary of the method: as §1
row,Compound,Drug uptake
1,O=C(N[C@H](Cc1c[nH]c2ccccc12)C(=O)Nc1ccncc1)c1ccc(N2CCN(c3cccc(Cl)c3)CC2)cc1F,Active
2,CC(=O)N1CCN(c2ccc(C(=O)N[C@H](Cc3c[nH]c4ccccc34)C(=O)Nc3ccncc3)c(F)c2)CC1,Active
3,O=C(N[C@H](Cc1c[nH]c2ccccc12)C(=O)Nc1ccncc1)c1ccc(-c2cc(F)ccc2F)cc1F,Active

# Tested on: not listed separately
# Assay: Drug uptake in mouse skeletal muscle at 50 mg/kg, po in 20% HP-beta-CD measured at 8 hrs post dose
# Format: ADME, organism-based, Muscle tissue
# Set-up: dose 50 mg/kg, route oral
# Settings: in vivo
# Summary of the method: as §1
row,Compound,Drug uptake
1,O=C(N[C@H](Cc1c[nH]c2ccccc12)C(=O)Nc1ccncc1)c1ccc(N2CCN(c3cccc(Cl)c3)CC2)cc1F,Active
2,CC(=O)N1CCN(c2ccc(C(=O)N[C@H](Cc3c[nH]c4ccccc34)C(=O)Nc3ccncc3)c(F)c2)CC1,Active
3,O=C(N[C@H](Cc1c[nH]c2ccccc12)C(=O)Nc1ccncc1)c1ccc(-c2cc(F)ccc2F)cc1F,Active
